Bioassay records: PubChem BioAssay, several laboratories
EphB4 antag = antagonists of human EphB4-ephrin-B2 interaction; P54760; EphB4 LBD / TNYL-RAW-Alexa532 peptide, fluorescence polarization; inhibition, % at 7 µM; actives 0.15% (n = 97,000);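 active means inhibition above the screen-wide mean inhibition plus 3 SD, cut at about 15% in these data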;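 further: 0% = DMSO wells and 100% = excess unlabeled TNYL-RAW peptide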
hDAT+cocaine = human DAT dopamine uptake with cocaine, either direction; Q01959; LLC-PK1 hDAT cells, [14C]-dopamine uptake with cocaine IC80; actives deviate in either direction; B-score at 10 µM; actives 1.3% (n = 110,000); AID 449768;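 active means Z score or B-score, a plate-position-corrected score, falls beyond the plate's 99.7% confidence bounds, in either direction; inactive means both scores lie inside the 99.7% bounds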;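 further: scored against the spread of the other compound wells on the same plate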
Target sequence (Q01959 whole entry, looked up): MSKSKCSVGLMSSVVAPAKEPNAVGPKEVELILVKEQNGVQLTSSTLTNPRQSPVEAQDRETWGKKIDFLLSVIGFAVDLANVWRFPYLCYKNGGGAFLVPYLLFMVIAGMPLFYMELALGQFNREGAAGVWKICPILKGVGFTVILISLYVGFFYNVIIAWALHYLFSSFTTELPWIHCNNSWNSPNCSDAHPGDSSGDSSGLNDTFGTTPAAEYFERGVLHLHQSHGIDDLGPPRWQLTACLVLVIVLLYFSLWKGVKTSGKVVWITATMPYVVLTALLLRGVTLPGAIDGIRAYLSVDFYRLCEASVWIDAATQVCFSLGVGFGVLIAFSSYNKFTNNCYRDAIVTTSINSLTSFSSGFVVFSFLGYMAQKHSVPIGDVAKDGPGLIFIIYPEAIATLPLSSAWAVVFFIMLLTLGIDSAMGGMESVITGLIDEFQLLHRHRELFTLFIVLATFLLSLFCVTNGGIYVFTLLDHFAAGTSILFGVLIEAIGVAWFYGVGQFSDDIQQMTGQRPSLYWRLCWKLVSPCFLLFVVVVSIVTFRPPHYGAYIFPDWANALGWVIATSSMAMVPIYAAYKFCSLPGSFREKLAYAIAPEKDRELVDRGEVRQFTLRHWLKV
Cav32 inh = inhibitors of human Cav3.2 T-type calcium channel; Cav3.2-expressing cells, Fluo-4 calcium fluorescence FDSS; stronger effect = lower value; B-score at 10 µM; actives 4% (n = 100,000);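 active means single-dose well whose peak fluorescence ratio is a statistical outlier from its plate by either plate-standardised score or position-corrected B-score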
HIV Rev-RRE inh = HIV Rev-RRE protein-RNA interaction inhibition | inhibition, % at 8 µM | actives 0.79% (n = 97,000) | Rev peptide-RRE RNA binding, FRET | AID 704 | P05866;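 active means inhibition above the screen-wide mean plus 3 SD, cut at about 35% in these data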;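 further: 0% = median DMSO wells and 100% = median Neomycin B control wells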
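Test system – labelled RRE RNA duplex and labelled Rev peptide · Signal – fluorescein-to-Cy5 FRET, 480 nm excitation · Evaluation – % inhibition of FRET ratio versus controls · Benchmarks – DMSO low control, neomycin B high control · Incubation – 5 min RNA-compound premix plus 15 min binding step, 25 °C · Medium – HEPES pH 7.5 salt buffer with EDTA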
Active calls of the source: *; nt = not tested or not shown. Most compounds without a hit are left out; they make up all but 5.4% or so of the library.

SMILES	EphB4 antag	hDAT+cocaine	Cav32 inh	HIV Rev-RRE inh
O=S(=O)(c1ccc(Br)cc1)N1CCCC1c1nc2ccccc2s1 (stereo unspecified)	1	0.46	-4.6*	10
O=C(CN1CCN(S(=O)(=O)c2ccccc2)CC1)Nc1ccc(Cl)c(Cl)c1	0	2	-3.7*	10
CCCCOC(=O)C1=C(C)Nc2ncnn2C1c1cccc(OC)c1OC (stereo unspecified)	-3	-2.9*	-0.92	6
CN=C(Nc1ccccc1OC)SC1CC(=O)N(c2ccc(C(=O)OC)cc2)C1=O (stereo unspecified)	-8	2.4*	-0.022	10
CCN(CCNC(=O)C1CCN(Cc2nc(-c3cccc(Cl)c3)oc2C)CC1)c1ccccc1	5	0.47	-6.9*	-1
Cc1ccc(S(=O)(=O)N/N=C/c2cccn2-c2ccc(Cl)cc2)cc1	-7	0.83	-4.3*	5
CC1CCCC(C)N1C(=O)Cc1ccccc1 (stereo unspecified)	3	0.6	0.99	7
CCc1cccc(NC(=O)CCc2nc(-c3cccs3)no2)c1	-2	0.71	-7.1*	4
Cc1cccc(S(=O)(=O)c2c(N)n(/N=C/c3cccnc3)c3nc4ccccc4nc23)c1	9	3.2*	0.84	0
O=C(CC1(O)C(=O)N(CCc2ccccc2)c2ccccc21)c1ccco1 (stereo unspecified)	nt	0.0067	0.32	nt
Cc1ccc(N(CC(=O)Nc2cc(Cl)ccc2Oc2ccccc2)S(C)(=O)=O)c(C)c1	1	-0.0042	-4	7
COc1ccc(-c2coc3cc(O)cc(O)c3c2=O)cc1	nt	1.3	1.1	nt
Cn1nc(C(F)(F)F)c(/C=N/OC(=O)c2ccccc2Cl)c1SCc1ccc(Cl)cc1	3	-0.00072	-5*	16
COc1ccc(/C=N/NC(=O)c2cc(-c3ccc(C)cc3C)nc3ccccc23)cc1COC(C)=O	-4	nt	nt	3
CCOC(=O)c1c(-c2cccc([N+](=O)[O-])c2)csc1NC(=O)CCCOc1ccccc1OC	5	-0.58	-4.8*	1
O=C(CN1CCN(S(=O)(=O)c2ccc(Cl)cc2)CC1)Nc1ccc2c(c1)OCO2	3	-0.14	-3	8
O=C(CCCSc1nc2ccccc2[nH]1)N1CCN(c2ccccc2)CC1	3	0.83	-1	2
CCN(CC)S(=O)(=O)c1ccc(C(=O)NCc2n[nH]c(=S)n2Cc2ccccc2)cc1	0	0.75	-4.1*	2
O=c1[nH]cnc2nn(-c3ccccc3)nc12	nt	-1.5	-3.7*	nt
CC(C)Cc1nc2oc3c(N4CCN(CCO)CC4)ncnc3c2c2c1CCCC2	nt	2.4*	0.31	nt
O=C(CSc1ccc(Cl)cc1)N1CCN(c2ccc(Cl)cc2[N+](=O)[O-])CC1	-4	2.5	-3.8*	11
O=c1c2ccccc2nc(-c2ccc(Cl)cc2)n1C1CCS(=O)(=O)C1 (stereo unspecified)	-1	-0.85	-4.2*	5
Cc1cc2cc(CNC(=O)Cc3cccs3)ccc2n1C	nt	0.51	-4.2*	nt
CSc1ccc(N2C(=O)NC3(CCCCC3)C2=O)cc1	-8	-0.56	-0.48	-2
CCCCc1c(O)nc(SCC(=O)Nc2ccc3c(c2)CCC3)[nH]c1=O	nt	0.78	-5.7*	nt
SMILES	EphB4 antag	hDAT+cocaine	Cav32 inh	HIV Rev-RRE inh
Cc1cccc(N(CC(=O)NC2CCCCC2)C(=O)CCCC(=O)Nc2ccccn2)c1	7	2.2*	nt	2
Cn1cccc1C(=O)C(=O)Nc1cccc(Cl)c1Cl	3	-0.41	0.57	9
CN(C)c1nc(N)nc(CSc2nnnn2-c2ccccc2)n1	7	-0.3	0.15	0
CC(=O)Nc1c(O)nc(SCC(=O)Nc2ccc(C(C)=O)cc2)[nH]c1=O	-5	-0.7	0.54	2
O=c1cc(-c2cccc3ccccc23)[nH][nH]1	-2	2.4*	0.78	0
O=C(CSc1ncn[nH]1)NCCCc1ccccc1	0	-0.33	0.39	6
COC(=O)c1ccc(Oc2nc(N3CCCCC3)nc(N3CCOCC3)n2)cc1	5	-0.17	-4.3*	8
CCCCOC(=O)Cn1c(=N)n(CCN2CCOCC2)c2ccccc21	-4	-0.17	0.26	-5
c1ccc(-n2nnnc2SCc2ccccn2)cc1	1	-0.019	0.59	-6
CCc1nnc(NC(=O)c2ccc(-c3cccc(C(F)(F)F)c3)o2)s1	6	-7.6*	0.25	17
CCOC(=O)c1c(N)nn(C(=O)C(C)(C)C)c1-c1ccccc1	4	-0.32	0.011	10
O=[N+]([O-])/C=C/c1cn(Cc2ccc(F)cc2)c2ccccc12	16*	0.18	-0.0051	16
COc1cc(CCCN2C(N)=NC[C@@H]2Cc2ccc(O)cc2)cc(OC)c1OC	nt	0.35	0.048	nt
CCN(C(=O)c1ccc2c(Cl)c3c(nc2c1)CCC3)c1cccc(C)c1	nt	2.1	-5.6*	nt
CCC1C2CN(C(C)=O)CC=C2C(C#N)=C(N)C1(C#N)C#N (stereo unspecified)	-1	0.068	2	9
CCCCCC(=O)Nc1cccc(C2=NOC3(C2)C[C@H](C(N)=O)N(C(=O)c2ccccc2C(=O)c2ccccc2)C3)c1 (stereo partly specified)	nt	3.7*	-2.8	nt
COc1cccc(NC(=O)CN2CCN(c3ccc(F)cc3)CC2)c1	-9	-2.5*	nt	7
Cn1c(=NC(=O)CSCC(=O)N2CCCC2)sc2ccccc21	2	-1.5	-0.61	1
CN1CCN(C(=O)C2=C[C@H](c3ccc(C(F)(F)F)cc3)C[C@H](OCc3ccc(CO)cc3)O2)CC1	nt	0.049	0.83	nt
Cc1ccc(C(=O)OCC(=O)N2CC(=O)Nc3ccccc32)s1	-7	0.66	-0.0062	2
CCCCN(CCCNC(=O)c1ccc2nc(N3CCOCC3)sc2c1)Cc1ccccc1	-2	2.6*	0.84	4
CC(C)CNC(=O)c1ccc(Cl)c(Cl)c1	-3	0.14	0.56	3
CCCNC(=O)c1c(N)n(-c2ccc3c(c2)OCO3)c2nc3ccccc3nc12	-3	0.49	-1.5	7
CC(=O)Nc1ccc(S(=O)(=O)NCCSCc2ccc(Cl)cc2Cl)cc1	0	-0.85	-3.6	19
CCN(CC)C(=O)CSc1nc2ccccc2c(=O)n1CCC(=O)NCc1ccc(F)cc1	10	0.5	-0.66	1
COc1ccccc1N(CC(O)CN1C(=O)NC(C)(C)C1=O)S(=O)(=O)c1ccc(C)cc1 (stereo unspecified)	5	-0.041	0.73	5
COc1cccc(CNC(=O)CSCc2cnn(-c3ccccc3)c2-n2cccc2)c1OC	1	1.4	-6*	7
